H69AR growth 86K = proliferation blockers of H69AR lung cancer cells, primary screen, cell-based, human, 86K library; H69AR lung tumor viability, ATP luminescence, 72 h; stronger effect = lower value; viability, % at 10 µM; 85,000 tested, 6% active;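 active = viability at or below 40%; inactive = viability above 40%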;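 note: multidrug resistant small cell line overexpressing MRP-1 efflux transporter; 100% = mean luminescence of untreated control wells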
Lung fibro prol = antiproliferative effect on LL 47 fibroblasts – human, LL 47 cells, CellTiter-Glo luminescence, primary screen; LL 47 human lung fibroblast viability, ATP luminescence; stronger effect = lower value; viability, % at 10 µM; AID 719, 2007; 85,000 tested, 1.1% active;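 active = viability at or below 50% in the single dose screen; inactive = viability above 50%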;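 note: compound exposure lasted 72 h before the ATP readout; 100% = median luminescence of untreated cell-only wells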
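Test system: LL 47 human lung fibroblasts; Quantity: 1,150 cells/well; Buffer or medium: IMEM plus 15% FBS; Dosing: tenfold compound dosing solution, DMSO at 0.1%; Timing: overnight cell rest, 72 h compound treatment at 37 °C; Detection: ATP-based CellTiter-Glo luminescent readout; Read-out basis: viability percentage against median untreated-cell control; Controls: cell-only wells, no compound.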
PTK2B oligo ant = antagonists of Pyk2 self-association, primary screen, Q293 cells, FERM NanoBiT luminescence, HTS | Protein-tyrosine kinase 2-beta (Homo sapiens), Q14289 | stronger effect = lower value | z-score (the deposit names both 25 µM and 10 µM) | 99,000 tested, 0.83% active;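 active = Z-score of -3 or lower, scaled per plate to the spread of control and sample wells; inactive = z-score above -3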;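 note: negative z-score means lost luminescence so less FERM oligomerization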
Target sequence (Q14289 whole entry, looked up): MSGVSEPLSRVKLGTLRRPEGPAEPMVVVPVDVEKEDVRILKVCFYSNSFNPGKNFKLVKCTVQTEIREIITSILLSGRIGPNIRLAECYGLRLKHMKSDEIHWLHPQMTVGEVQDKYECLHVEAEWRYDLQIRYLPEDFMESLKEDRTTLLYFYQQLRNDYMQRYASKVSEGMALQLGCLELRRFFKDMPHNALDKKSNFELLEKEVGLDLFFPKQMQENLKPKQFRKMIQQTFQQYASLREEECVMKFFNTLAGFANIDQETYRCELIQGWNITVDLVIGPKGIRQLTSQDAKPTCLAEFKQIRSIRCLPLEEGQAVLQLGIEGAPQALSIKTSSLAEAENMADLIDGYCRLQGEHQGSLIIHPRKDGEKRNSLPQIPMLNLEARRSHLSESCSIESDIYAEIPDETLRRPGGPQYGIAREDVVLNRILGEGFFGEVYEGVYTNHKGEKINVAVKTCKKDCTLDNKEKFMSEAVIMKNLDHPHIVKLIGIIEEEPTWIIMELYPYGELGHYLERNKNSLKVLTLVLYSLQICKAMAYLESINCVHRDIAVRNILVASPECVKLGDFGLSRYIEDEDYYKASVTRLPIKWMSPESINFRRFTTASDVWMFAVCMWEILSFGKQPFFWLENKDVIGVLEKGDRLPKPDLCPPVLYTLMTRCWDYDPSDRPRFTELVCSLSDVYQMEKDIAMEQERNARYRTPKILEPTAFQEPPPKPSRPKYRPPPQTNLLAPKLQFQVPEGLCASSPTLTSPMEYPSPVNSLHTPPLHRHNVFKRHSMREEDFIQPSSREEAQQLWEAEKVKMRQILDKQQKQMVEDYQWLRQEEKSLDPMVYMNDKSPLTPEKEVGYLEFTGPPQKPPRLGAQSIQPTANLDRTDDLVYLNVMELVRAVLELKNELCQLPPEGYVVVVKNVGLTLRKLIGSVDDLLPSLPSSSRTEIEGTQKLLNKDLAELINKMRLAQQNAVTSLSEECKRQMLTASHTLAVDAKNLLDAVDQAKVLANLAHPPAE
HUVEC prolif 384 = inhibitors of HUVEC proliferation, primary screen, cell-based, 384-well | AID 648, 2007 | 86,000 tested, 1.1% active | CellTiter-Glo luminescence, 72 h; stronger effect = lower value | viability, % at 10 µM (by protocol);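 active = viability at or below 30%; inactive = viability above 30%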;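 note: 100% = median luminescence of DMSO-only cell control wells on each plate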
MT1-MMP txn act = MT1-MMP promoter reporter activation – cell-based, luciferase luminescence, primary screen. HT1080 MT1-MMP promoter luciferase reporter, overnight; stronger effect = higher value. activation factor at 10 µM. 86,000 tested, 0.16% active;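 active = activation factor of at least 2 for MT1-MMP transcription at 10 µM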
Jurkat tox 60K = cytotoxicity toward Jurkat T cells, primary screen, cytotoxicity control, cell-based, Jurkat E6.1, 60K MLSMR library | Jurkat E6.1 viability, ATP luminescence, 48 h | inhibition, % at 4 µM | 56,000 tested, 1.2% active | AID 463, 2006;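 active = inhibition above the mean inhibition of all tested compounds plus 3 SD, cut at about 28% in these data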
* marks the source's active call; other numbers are inactive results. Rows were chosen to be rich in hits. Some 5.9% of all compounds tested hit in one or more screens of this group.

Results for COc1cnn(-c2ccccc2)c(=O)c1N(C)C ?
H69AR growth 86K: 88; Lung fibro prol: 92; PTK2B oligo ant: 0.72; HUVEC prolif 384: 83; MT1-MMP txn act: 1.2; Jurkat tox 60K: 1

How did O=C1c2oc3ccc(Cl)cc3c(=O)c2C(c2cccc(Br)c2)N1CCO (centres undefined) do in these assays?
H69AR growth 86K: 26*; Lung fibro prol: 103; PTK2B oligo ant: -1.9; HUVEC prolif 384: 109; MT1-MMP txn act: 1; Jurkat tox 60K: -5

What do the screens show for `Cc1ccc(-c2csc3ncnc(SCC(=O)Nc4nnc(C)s4)c23)cc1`?
PTK2B oligo ant: -0.32

What do the screens show for `Cc1nc2ccccc2n1CCc1nc2c3ccccc3nc(SCC(=O)NCc3ccco3)n2n1`?
H69AR growth 86K: 21*; Lung fibro prol: 10*; PTK2B oligo ant: 0.08; HUVEC prolif 384: 79; MT1-MMP txn act: 1.2; Jurkat tox 60K: 1

How did Cc1ccc(C2CN(C)C3(C(=O)Nc4ccccc43)C23COc2ccccc2C3=O)cc1 (centres undefined) do in these assays?
PTK2B oligo ant: -3.6*

What do the screens show for `c1cc2c3c(cccc3c1)NC1(CCCCC1)N2`?
H69AR growth 86K: 97; Lung fibro prol: 83; PTK2B oligo ant: -1.6; HUVEC prolif 384: 70; MT1-MMP txn act: 1.1

What do the screens show for `O=C(Nc1ccccc1C(F)(F)F)N1CCN(c2ccc3nncn3n2)CC1`?
H69AR growth 86K: 89; Lung fibro prol: 95; PTK2B oligo ant: -0.52; HUVEC prolif 384: 97; MT1-MMP txn act: 1; Jurkat tox 60K: 0

Results for CN(C)CCNc1ncnc2c1sc1nc(N3CCOCC3)c3c(c12)CC(C)(C)SC3 ?
H69AR growth 86K: 94; Lung fibro prol: 16*; PTK2B oligo ant: -0.73; HUVEC prolif 384: 17*; MT1-MMP txn act: 1

How did CS(=O)(=O)c1ccc(Sc2nc3ccccc3[nH]2)c([N+](=O)[O-])c1 do in these assays?
H69AR growth 86K: 1.1*; Lung fibro prol: 97; PTK2B oligo ant: 0.35; HUVEC prolif 384: 100; MT1-MMP txn act: 1

Results for CC(C)c1cc(C(=O)Nc2sc3c(c2C#N)CCC3)no1 ?
H69AR growth 86K: 26*; Lung fibro prol: 84; PTK2B oligo ant: 0.52; HUVEC prolif 384: 65; MT1-MMP txn act: 1.2; Jurkat tox 60K: 69*

What do the screens show for `CCOC(=O)N1CCC(NC(=O)c2cc3cc4cc(OC)ccc4nc3o2)CC1`?
H69AR growth 86K: 38*; Lung fibro prol: 91; PTK2B oligo ant: -1.5; HUVEC prolif 384: 92; MT1-MMP txn act: 1.1; Jurkat tox 60K: 1

Results for CCN(CC)c1ccc(-c2nn3c(-c4n[nH]c5c4CCC5)nnc3s2)cc1 ?
H69AR growth 86K: 22*; Lung fibro prol: 45*; PTK2B oligo ant: -2.9; HUVEC prolif 384: 33; MT1-MMP txn act: 0.7; Jurkat tox 60K: 97*

What do the screens show for `CCOC(=O)c1nnc(-c2cccs2)nc1Oc1ccccc1C(=O)OC`?
H69AR growth 86K: 31*; Lung fibro prol: 97; PTK2B oligo ant: 0.45; HUVEC prolif 384: 74; MT1-MMP txn act: 1.1

How did Cc1ccccc1OCCCCCNCCO do in these assays?
PTK2B oligo ant: 0.06; MT1-MMP txn act: 1.2; Jurkat tox 60K: -2

What do the screens show for `COc1ccc(OC)c(NC(=O)Cn2cccc2)c1`?
H69AR growth 86K: 98; Lung fibro prol: 100; PTK2B oligo ant: 0.36; HUVEC prolif 384: 91; MT1-MMP txn act: 1; Jurkat tox 60K: -4

What do the screens show for `Cc1sc2ncnc(Sc3nnnn3-c3ccccc3)c2c1C`?
H69AR growth 86K: 0.9*; Lung fibro prol: 10*; PTK2B oligo ant: -2.1; HUVEC prolif 384: 26*; MT1-MMP txn act: 1.1; Jurkat tox 60K: 1

What do the screens show for `COc1ccc2c3c(cccc13)N(C)N=C2C`?
PTK2B oligo ant: -0.38

How did CCc1ccc2[nH]c(=O)c(CN(CCCN3CCOCC3)C(=O)Nc3ccc(Cl)cc3)cc2c1 do in these assays?
H69AR growth 86K: 27*; Lung fibro prol: 77; PTK2B oligo ant: -0.02; HUVEC prolif 384: 28*; MT1-MMP txn act: 1.1; Jurkat tox 60K: 5

How did Cn1cccc1C(=O)Nc1nc(-c2ccccn2)cs1 do in these assays?
H69AR growth 86K: 35*; Lung fibro prol: 60; PTK2B oligo ant: -0.34; HUVEC prolif 384: 57; MT1-MMP txn act: 0.8; Jurkat tox 60K: 18

Results for CCC(C)N1CCN(C(=O)c2cccs2)CC1 (centres undefined) ?
H69AR growth 86K: 94; Lung fibro prol: 108; PTK2B oligo ant: 0.18; HUVEC prolif 384: 93; MT1-MMP txn act: 1.1

What do the screens show for `Cc1ccc(C(=O)CSc2nnc(-c3ccco3)n2CC2CCCO2)cc1` (centres undefined)?
H69AR growth 86K: 99; Lung fibro prol: 110; PTK2B oligo ant: 0.23; HUVEC prolif 384: 103; MT1-MMP txn act: 1.1; Jurkat tox 60K: -3

How did COc1cccc(/C(O)=C2/C(=O)C(=O)N(CCCN(C)C)C2c2cccc(Cl)c2)c1 (centres undefined) do in these assays?
H69AR growth 86K: 97; Lung fibro prol: 101; HUVEC prolif 384: 90; MT1-MMP txn act: 1.1

Results for N#CC1=C(N)Oc2n[nH]c(-c3cccs3)c2C1C1CCCCC1 (centres undefined) ?
H69AR growth 86K: 38*; Lung fibro prol: 100; PTK2B oligo ant: -0.67; HUVEC prolif 384: 72; MT1-MMP txn act: 1

What do the screens show for `CCOC(=O)c1sc2nc(N3CCCC3)c3c(c2c1N)CC(C)(C)OC3`?
PTK2B oligo ant: -0.49; MT1-MMP txn act: 1.1; Jurkat tox 60K: -5

Results for O=S(=O)(c1ccc2c(c1)C(=NO)c1cc(S(=O)(=O)N3CCCCC3)ccc1-2)N1CCCCC1 ?
H69AR growth 86K: 0.4*; Lung fibro prol: 1.6*; PTK2B oligo ant: -2.6; HUVEC prolif 384: 1.6*; MT1-MMP txn act: 0; Jurkat tox 60K: 0

Results for CCCOc1ccc(C(=O)N2CCN(c3ccc(N)cc3Cl)CC2)cc1 ?
H69AR growth 86K: 100; Lung fibro prol: 99; PTK2B oligo ant: -3.9*; HUVEC prolif 384: 96; MT1-MMP txn act: 1.2; Jurkat tox 60K: -7

What do the screens show for `COCCCNC(=O)c1cccc(C(=O)NCCCOC)c1`?
H69AR growth 86K: 89; PTK2B oligo ant: 1.7; HUVEC prolif 384: 108; MT1-MMP txn act: 1; Jurkat tox 60K: 1

How did COc1cc2c(cc1NC(=O)CN(C)Cc1nc3ccccc3c(=O)[nH]1)oc1ccccc12 do in these assays?
H69AR growth 86K: 59; Lung fibro prol: 91; PTK2B oligo ant: -3.4*; HUVEC prolif 384: 75; MT1-MMP txn act: 1.2; Jurkat tox 60K: -5
